Results on 22 compounds are retold here after ChEMBL document CHEMBL3351268, “Synthesis, biological evaluation, and molecular modeling of new 3-(cyclopentyloxy)-4-methoxybenzaldehyde O-(2-(2,6-dimethylmorpholino)-2-oxoethyl) Oxime (GEBR-7b) related phosphodiesterase 4D (PDE4D) inhibitors” (J Med Chem, 2014).

Calls of active or inactive are those of the source. No cut-off for these calls is given here.

The target of series [1] is T1, 3',5'-cyclic-AMP phosphodiesterase 4D (Homo sapiens, UniProt Q08499). Briefly: Inhibition of recombinant human PDE4D3 expressed in baculoviral system at 10 uM. The method in brief:
(§1)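 Recombinant PDE4 isoform enzyme activity measured with compound at 10 μM, in duplicate; result given as % inhibition relative to control activity. PDE4D3 is recombinant human, expressed in a baculoviral system.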

Series [2] in a line: Cytotoxicity against human HTLA-230 cells at 100 uM after 24 hrs by lactate dehydrogenase release assay. Format: cell-based. The note with it: htla-230, 24 h. The method in brief: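 HTLA human neuronal cells exposed 24 h to 100 μM test compound; cytotoxicity read as lactate-dehydrogenase release.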
Series [3] can be described thus: Genotoxicity against human HTLA-230 cells assessed as phosphorylation of histone H2AX at 100 uM after 24 hrs by Western blot analysis. The following applies: htla-230, 24 h. Format: toxicity, cell-based. Background: Immunoblotting shows a protein as a band on a membrane.
In series [4] the target is T1, 3',5'-cyclic-AMP phosphodiesterase 4D. The series is described as follows: Inhibition of PDE4D1 (unknown origin) at 10 uM.
Series [5] shares this target. Briefly: Inhibition of PDE4D2 (unknown origin) at 10 uM.
For series [6] the target is unchanged. Briefly: Inhibition of PDE4D3 (unknown origin) at 10 uM. The method in brief:
as §1

The target in series [7] is 3',5'-cyclic-AMP phosphodiesterase 4A (Homo sapiens) (UniProt P27815). The series is described as follows: Inhibition of PDE4A4 (unknown origin) at 10 uM. The method in brief: as §1
3',5'-cyclic-AMP phosphodiesterase 4A (Homo sapiens), sequence (P27815 whole entry): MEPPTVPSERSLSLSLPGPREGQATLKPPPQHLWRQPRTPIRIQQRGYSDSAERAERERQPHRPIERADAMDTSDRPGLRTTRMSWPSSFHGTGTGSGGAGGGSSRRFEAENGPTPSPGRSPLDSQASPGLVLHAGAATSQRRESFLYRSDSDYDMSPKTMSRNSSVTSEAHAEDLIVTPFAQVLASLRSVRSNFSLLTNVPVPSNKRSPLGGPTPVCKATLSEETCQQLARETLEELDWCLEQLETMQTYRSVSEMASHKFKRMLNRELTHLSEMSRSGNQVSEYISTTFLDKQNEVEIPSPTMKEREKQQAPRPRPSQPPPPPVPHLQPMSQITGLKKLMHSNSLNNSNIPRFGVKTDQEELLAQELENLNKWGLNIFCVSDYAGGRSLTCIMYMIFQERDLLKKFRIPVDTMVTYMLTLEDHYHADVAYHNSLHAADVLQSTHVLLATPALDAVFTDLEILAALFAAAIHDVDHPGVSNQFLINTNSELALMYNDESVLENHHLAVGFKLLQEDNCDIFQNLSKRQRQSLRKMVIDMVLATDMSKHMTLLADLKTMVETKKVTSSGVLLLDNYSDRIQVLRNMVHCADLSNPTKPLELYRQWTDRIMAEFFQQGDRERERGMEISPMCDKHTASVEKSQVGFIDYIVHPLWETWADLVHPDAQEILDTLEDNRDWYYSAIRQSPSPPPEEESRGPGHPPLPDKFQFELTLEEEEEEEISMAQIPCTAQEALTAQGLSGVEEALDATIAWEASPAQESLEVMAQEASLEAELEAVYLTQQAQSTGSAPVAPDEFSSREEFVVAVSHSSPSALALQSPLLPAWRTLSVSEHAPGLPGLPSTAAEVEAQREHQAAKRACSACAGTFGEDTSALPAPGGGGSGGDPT
Series [8] deals with T2, 3',5'-cyclic-AMP phosphodiesterase 4B (Homo sapiens, UniProt Q07343). The series is described as follows: Inhibition of PDE4B2 (unknown origin) at 10 uM. The method in brief:
as §1

The target in series [9] is T1, 3',5'-cyclic-AMP phosphodiesterase 4D. The series is described as follows: Inhibition of recombinant human PDE4D3 expressed in baculoviral system. The method in brief:
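Recombinant PDE4 isoform enzyme (PDE4D3: recombinant human, baculoviral expression) tested at five concentrations over 5 × 10−8–10−4 M, in duplicate. IC50 obtained by nonlinear regression of the inhibition curve with Hill equation fitting.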

For series [10] the target is unchanged. Briefly: Inhibition of PDE4D3 in human HTLA230 cells assessed as accumulation of intracellular cAMP pretreated at 100 uM for 10 min before forskolin addition measured after 20 mins by enzyme immunoassay. Type of series: cell-based. The method in brief:
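cAMP accumulation in HTLA cells treated 30 min with compound. Where indicated, forskolin was added during the last 20 min to raise basal cAMP. Intracellular cAMP measured by cAMP-specific enzymatic immunoassay.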

The target of series [11] is T2, 3',5'-cyclic-AMP phosphodiesterase 4B. Briefly: Inhibition of PDE4B2 (unknown origin).
A further series is filed under the species Homo sapiens. The series is described as follows: Selectivity ratio of IC50 PDE4B2 (unknown origin) for to IC50 for ecombinant human PDE4D3 expressed in baculoviral system.

What is called inhibition is the percentage by which the read-out fell short of the control. In general, IC50 refers to the concentration that gives 50% inhibition.

T2 sequence (Q07343 whole entry): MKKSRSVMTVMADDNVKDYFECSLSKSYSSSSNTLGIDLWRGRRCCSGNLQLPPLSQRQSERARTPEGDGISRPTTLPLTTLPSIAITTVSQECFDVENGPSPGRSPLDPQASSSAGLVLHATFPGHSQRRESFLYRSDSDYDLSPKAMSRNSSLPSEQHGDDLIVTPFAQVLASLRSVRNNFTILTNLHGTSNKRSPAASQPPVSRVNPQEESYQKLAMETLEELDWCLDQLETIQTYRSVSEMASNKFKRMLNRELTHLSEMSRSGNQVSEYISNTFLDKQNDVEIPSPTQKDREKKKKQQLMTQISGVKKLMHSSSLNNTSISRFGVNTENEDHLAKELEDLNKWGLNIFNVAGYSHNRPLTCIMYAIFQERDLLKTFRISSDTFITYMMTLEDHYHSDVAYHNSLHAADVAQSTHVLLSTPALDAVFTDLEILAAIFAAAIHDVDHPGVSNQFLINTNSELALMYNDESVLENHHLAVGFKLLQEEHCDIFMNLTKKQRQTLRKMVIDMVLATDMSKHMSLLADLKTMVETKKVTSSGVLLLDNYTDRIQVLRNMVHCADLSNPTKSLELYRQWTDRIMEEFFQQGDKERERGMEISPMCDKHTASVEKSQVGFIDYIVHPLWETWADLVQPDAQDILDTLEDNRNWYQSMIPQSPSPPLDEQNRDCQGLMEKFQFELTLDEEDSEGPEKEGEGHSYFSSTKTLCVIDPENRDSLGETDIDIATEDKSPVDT
T1 sequence (Q08499 whole entry, canonical isoform): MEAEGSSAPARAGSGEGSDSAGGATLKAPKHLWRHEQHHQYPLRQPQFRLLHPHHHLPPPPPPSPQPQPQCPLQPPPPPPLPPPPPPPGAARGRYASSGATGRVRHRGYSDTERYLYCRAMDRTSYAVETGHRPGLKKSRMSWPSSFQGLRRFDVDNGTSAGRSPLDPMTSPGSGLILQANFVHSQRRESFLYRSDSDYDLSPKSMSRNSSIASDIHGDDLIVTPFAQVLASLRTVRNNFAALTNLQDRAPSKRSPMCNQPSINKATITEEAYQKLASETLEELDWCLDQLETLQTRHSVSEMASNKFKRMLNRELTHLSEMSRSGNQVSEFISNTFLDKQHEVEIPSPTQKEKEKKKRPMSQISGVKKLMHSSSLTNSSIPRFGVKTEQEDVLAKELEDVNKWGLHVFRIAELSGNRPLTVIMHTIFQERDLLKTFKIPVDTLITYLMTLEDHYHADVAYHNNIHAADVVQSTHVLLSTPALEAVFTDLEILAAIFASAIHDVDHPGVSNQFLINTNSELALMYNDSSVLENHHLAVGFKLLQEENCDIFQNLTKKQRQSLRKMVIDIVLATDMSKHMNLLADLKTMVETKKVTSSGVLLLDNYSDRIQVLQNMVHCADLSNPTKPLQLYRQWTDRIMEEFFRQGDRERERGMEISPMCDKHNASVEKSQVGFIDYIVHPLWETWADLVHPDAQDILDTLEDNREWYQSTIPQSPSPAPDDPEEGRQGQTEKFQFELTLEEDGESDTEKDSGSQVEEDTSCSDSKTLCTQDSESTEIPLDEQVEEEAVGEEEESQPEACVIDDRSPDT

For `COc1ccc(/C=N/OCCC(=O)N2CC(C)OC(C)C2)cc1OC1CCCC1` (stereo not given), the inhibition in series [1] amounted to 24%.
The same measure, in the same setting: the value for `COc1ccc(/C=C/C(=O)N2CCOCC2)cc1OC1CCCC1` was 25%.
Take `COc1ccc(/C=N/OCC(=O)N2CC(C)OC(C)C2)cc1OC1CCCC1` (stereo not given): the results for the Activity in series [2] and in series [3] were 0.14% and “Non-toxic”, respectively.
As to `COc1ccc(/C=N/N2CC(C)OC(C)C2)cc1OC1CCCC1` (stereo not given), the inhibition in series [1] was determined as 75%; in [4], 68%; in [5], 53%; in series [6], 75%; in series [7] it was 29%; in series [8], 47%. For the same compound, the IC50 in series [9] amounted to 1550 nM. The Activity is 0.01% in series [2] and “Non-toxic” in [3].
For the compound `COc1ccc(/C=N/OCC(O)CNN2CCOCC2)cc1OC1CCCC1` (stereo not given), the inhibition in series [1] is 56%; in [6], 56%; in series [7], 33%; in series [8], 34%. Also, in series [9], the concentration for half-maximal inhibition (IC50) came out at 1260 nM. The Activity in series [2] is given as 0.01%; in series [3], “Non-toxic”.
Take `COc1ccc(CCC(=O)N2CCOCC2)cc1OC1CCCC1`: in series [1], the inhibition is 7%.
Consider `COc1ccc(/C=N/OCC(O)CN2CCC(O)CC2)cc1OC1CCCC1` (stereo not given), for which the inhibition in series [1] was found to be 65%; in [6], 65%; in [7] it was 10%; in [8] it was 5%. The IC50 in series [9] is 1790 nM. The Activity in [2] is 1.2%; in series [3], “Non-toxic”. In addition, the inhibition result in series [10] is “Active”.
Regarding `COc1ccc(/C=N/OCC(=O)N2CCC(O)CC2)cc1OC1CCCC1`, the inhibition in series [1] was found to be 30%.
Take `COc1ccc(/C=C/C(=O)N2CC(C)OC(C)C2)cc1OC1CCCC1` (stereo not given): the inhibition in series [1] stood at 16%.
In the case of `COc1ccc(/C=N/OCC(O)CNN2CC(C)OC(C)C2)cc1OC1CCCC1` (stereo not given), the inhibition in series [1] was 80%; in series [4], 65%; in series [5], 74%; in [6], 80%; in [7], 41%; in [8] it was 51%. The figures for the IC50 in series [9] and in series [11] were 210 nM and 18000 nM, respectively. The results for the Activity in series [2] and in series [3] were 0.75% and “Non-toxic”, respectively. Further, the Ratio IC50 in the series listed under Homo sapiens worked out at 90.
Regarding `COc1ccc(C(=O)N2CCC(O)CC2)cc1OC1CCCC1`, in [1], the inhibition was 20%.
Same read-out and setting: in the case of `COc1ccc(CCC(=O)N2CC(C)OC(C)C2)cc1OC1CCCC1` (stereo not given) it was 10%; in that of `COc1ccc(/C=N/OCC(CN2CCC(OC(C)=O)CC2)OC(C)=O)cc1OC1CCCC1` (stereo not given), 12%.
`COc1ccc(/C=C/C(=O)N2CCC(O)CC2)cc1OC1CCCC1`: the inhibition in series [1] was determined as 22%.
Turning to `COc1ccc(C(=O)N2CC(C)OC(C)C2)cc1OC1CCCC1` (stereo not given), the inhibition in series [1] worked out at 31%; in [4], 18%; in series [5], 9%; in [6], 31%.
`COc1ccc(C(=O)NN2CC(C)OC(C)C2)cc1OC1CCCC1` (stereo not given): the inhibition in [1] is 0%.
As to `COc1ccc(C(=O)N2CCOCC2)cc1OC1CCCC1`, in [1], the inhibition came out at 45%.
For the compound `COc1ccc(/C=N/OCCC(=O)N2CCOCC2)cc1OC1CCCC1`, in series [1], the inhibition turned out to be 49%.
With `COc1cc([C@@H]2c3cc4c(cc3[C@@H](O[C@@H]3O[C@@H]5CO[C@@H](C)O[C@H]5[C@H](O)[C@H]3O)[C@H]3COC(=O)[C@H]23)OCO4)cc(OC)c1O` [ETOPOSIDE], the Activity result in [3] is recorded as “Toxic”.
As to `COc1ccc(CCC(=O)N2CCC(O)CC2)cc1OC1CCCC1`, the inhibition in series [1] stood at 12%.
In the case of `COc1ccc(C(=O)NN2CCOCC2)cc1OC1CCCC1`, the inhibition turned out to be 32% in series [1], 49% in [4], 32% in series [5] and 32% in series [6].
As for `COc1ccc(/C=N/N2CCOCC2)cc1OC1CCCC1`, the inhibition in [1] was 83%; in series [4], 75%; in [5], 62%; in [6], 83%; in [7], 41%; in series [8] it was 62%. The IC50 in series [9] came out at 660 nM; in series [11], 1600 nM. Also, the Activity is listed as 0.04% in series [2] and “Non-toxic” in series [3]. Also, the Ratio IC50 in the series listed under Homo sapiens is 2.6.
